Experimental data: ChEMBL document CHEMBL1255406, “Production of a class II two-component lantibiotic of Streptococcus pneumoniae using the class I nisin synthetic machinery and leader sequence” (2010)
Values after ≈ are worked out from the molar mass of the structure shown. Active and inactive are the calls of the source. The rule behind the calls is not given here. Peptide text beside a SMILES is read from it.

Key:
Micrococcus flavus [1] = test: Antimicrobial activity against Micrococcus flavus assessed as growth inhibition; format: functional
Procedure, shortened: (§1)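 Broth microdilution MIC in GM17 in 96-well plates. Overnight M. flavus culture diluted 1:50 and grown to OD600 0.2, then 150 µl culture mixed with 50 µl medium containing serial peptide concentrations. Incubated overnight at a temperature suited to the strain (M. flavus grown at 30°C), with OD600 read every 30 min. MIC is the lowest concentration inhibiting growth, read when untreated cells reach half-maximal OD. At least triplicate.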

Micrococcus flavus [2] = test: Antimicrobial activity against Micrococcus flavus assessed as growth inhibition in presence of trypsin; format: functional; procedure, shortened: as §1
Streptococcus pneumoniae [3] = test: Antimicrobial activity against Streptococcus pneumoniae assessed as growth inhibition in presence of trypsin; format: functional, organism-based
Procedure, shortened: (§2)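 Strains in GM17 at 37°C, diluted 1:50 from overnight and grown to OD600 0.2, then exposed to peptide dilutions. OD600 read every 30 min. MIC = lowest inhibiting concentration when untreated cells reach half-maximal OD. At least triplicate.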

Streptococcus pneumoniae [4] = test: Antimicrobial activity against Streptococcus pneumoniae assessed as growth inhibition in presence of leucine aminopeptidase; format: functional, organism-based
Procedure, shortened: (§3)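 Leader cleaved by 30 min incubation at 37°C with leucine aminopeptidase in phosphate buffer, pH 7.4. Strains in GM17 at 37°C, diluted 1:50 from overnight and grown to OD600 0.2, then mixed with peptide dilutions. OD600 monitored every 30 min. MIC = lowest concentration inhibiting growth, read when untreated cultures reach half-maximal OD. At least triplicate.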

Enterococcus faecalis [5] = test: Antimicrobial activity against Enterococcus faecalis assessed as growth inhibition in presence of trypsin; format: functional, organism-based; procedure, shortened: as §2
Enterococcus faecalis [6] = test: Antimicrobial activity against Enterococcus faecalis assessed as growth inhibition in presence of leucine aminopeptidase; format: functional, organism-based; procedure, shortened: as §3
Staphylococcus aureus [7] = test: Antimicrobial activity against Staphylococcus aureus assessed as growth inhibition in presence of trypsin; format: functional, organism-based; procedure, shortened: as §2
Staphylococcus aureus [8] = test: Antimicrobial activity against Staphylococcus aureus assessed as growth inhibition in presence of leucine aminopeptidase; format: functional, organism-based; procedure, shortened: as §3
Streptococcus mitis [9] = test: Antimicrobial activity against Streptococcus mitis assessed as growth inhibition in presence of trypsin; format: functional, organism-based; procedure, shortened: as §2
Streptococcus mitis [10] = test: Antimicrobial activity against Streptococcus mitis assessed as growth inhibition in presence of leucine aminopeptidase; format: functional, organism-based; procedure, shortened: as §3
Micrococcus flavus [11] = test: Antimicrobial activity against Micrococcus flavus assessed as growth inhibition in presence of leucine aminopeptidase; format: functional; procedure, shortened: as §1

Compound	MIC (Micrococcus flavus [1])	MIC (Micrococcus flavus [2])	growth inhibition (GI) (Streptococcus pneumoniae [3])	growth inhibition (GI) (Streptococcus pneumoniae [4])	growth inhibition (GI) (Enterococcus faecalis [5])	growth inhibition (GI) (Enterococcus faecalis [6])	growth inhibition (GI) (Staphylococcus aureus [7])	growth inhibition (GI) (Staphylococcus aureus [8])	growth inhibition (GI) (Streptococcus mitis [9])	growth inhibition (GI) (Streptococcus mitis [10])	MIC (Micrococcus flavus [11])
CC[C@H](C)[C@H](NC(=O)CNC(=O)[C@H](CO)NC(=O)[C@@H](NC(=O)[C@H](C)NC(=O)[C@H](C)NC(=O)[C@H](CO)NC(=O)[C@@H](NC(=O)[C@H](CS)NC(=O)[C@@H](NC(=O)[C@H](CCCCN)NC(=O)[C@H](CO)NC(=O)[C@H](CO)NC(=O)[C@H](C)NC(=O)[C@H](C)NC(=O)[C@H](C)NC(=O)[C@H](CO)NC(=O)[C@H](CCCCN)NC(=O)[C@H](CC(C)C)NC(=O)[C@@H](NC(=O)[C@@H](NC(=O)[C@@H]1CCCN1C(=O)[C@@H](NC(=O)[C@@H]1CCCN1C(=O)[C@@H](NC(=O)[C@@H](N)Cc1c[nH]c2ccccc12)[C@@H](C)O)[C@@H](C)O)[C@@H](C)CC)[C@@H](C)CC)C(C)C)[C@@H](C)CC)C(C)C)C(=O)NCC(=O)NCC(=O)N[C@@H](CC(C)C)C(=O)N[C@H](C(=O)N[C@@H](CO)C(=O)N[C@@H](Cc1ccc(O)cc1)C(=O)N[C@@H](CC(N)=O)C(=O)N[C@@H](CC(N)=O)C(=O)N[C@@H](CC(=O)O)C(=O)N[C@@H](CS)C(=O)N[C@@H](CC(C)C)C(=O)NCC(=O)O)C(C)C (H-WTPTPIILKSAAASSKVCISAAVSGIGGLVSYNNDCLG-OH)	80 µM (≈ 301 µg/mL)	0.6 µM	inactive	inactive	inactive	inactive	inactive	inactive	inactive	inactive	
C=C(NC(=O)[C@H](NC(=O)[C@@H](Cc1cnc[nH]1)NC(=O)[C@H](NC(=O)[C@@H](CO)NC(=O)[C@H]1CS[C@H](C)[C@@H]2NC(=O)[C@@H](C)NC(=O)[C@@H](NC(=O)[C@@H](CCCCN)NC(=O)[C@@H](CCSC)NC(=O)[C@@H](CC(N)=O)[C@H]3CS[C@H](C)[C@H](NC(=O)[C@@H](CCCCN)NC(=O)[C@H]4CS[C@H](C)[C@H](NC(=O)[C@H]5CSC[C@H](NC(=O)/C(=C/C)NC(=O)[C@H](N)[C@H](C)CC)C(=O)N[C@H]([C@H](C)CC)C(=O)NC(=C)C(=O)N[C@H](CC(C)C)C(=O)N5)C(=O)N5CCC[C@@H]5C(=O)NCC(=O)N4)C(=O)NCC(=O)N[C@H](C)C(=O)N[C@H](CC(C)C)C(=O)N[C@H](CCSC)C(=O)NCC(=O)N3)[C@@H](C)SC[C@@H](NC2=O)C(=O)N[C@H](Cc2cnc[nH]2)C(=O)N1)[C@H](C)CC)C(C)C)C(=O)N[C@H](CCCCN)C(=O)O [PRENISIN]	20 µM (≈ 66.2 µg/mL)	0.004 µM									
CC[C@H](C)[C@H](NC(=O)[C@H](Cc1ccccc1)NC(=O)[C@H](CO)NC(=O)[C@H](CC(C)C)NC(=O)[C@@H](NC(=O)[C@H](C)NC(=O)[C@H](CO)NC(=O)[C@H](CS)NC(=O)[C@@H](NC(=O)[C@@H](NC(=O)[C@@H](NC(=O)[C@@H](N)CO)[C@@H](C)O)[C@@H](C)CC)[C@@H](C)CC)[C@@H](C)O)C(=O)N[C@@H](C)C(=O)N[C@@H](CO)C(=O)N[C@@H](Cc1ccc(O)cc1)C(=O)N[C@@H](CC(C)C)C(=O)NCC(=O)N[C@@H](CO)C(=O)N[C@@H](C)C(=O)N[C@@H](CCC(N)=O)C(=O)N[C@H](C(=O)N[C@@H](CCCNC(=N)N)C(=O)N[C@@H](CS)C(=O)NCC(=O)N[C@@H](CCCCN)C(=O)N[C@@H](CC(=O)O)C(=O)N[C@@H](CC(N)=O)C(=O)N[C@@H](CCCCN)C(=O)N[C@@H](CCCCN)C(=O)N[C@@H](CCCCN)C(=O)O)[C@@H](C)O (H-STIICSATLSFIASYLGSAQTRCGKDNKKK-OH)	85 µM (≈ 271 µg/mL)	10 µM	inactive	inactive	inactive	inactive	inactive	inactive	inactive	inactive	8.5 µM
